Our source for the IC50, inhibition and Activity values is ChEMBL document CHEMBL4680065, “Pharmacophore-based screening of diamidine small molecule inhibitors for protein arginine methyltransferases” (RSC Med Chem, 2021).

In experiment [1] the target is T1, Protein arginine N-methyltransferase 7 (Homo sapiens, UniProt Q9NVM4).
T1 sequence (Q9NVM4 whole entry): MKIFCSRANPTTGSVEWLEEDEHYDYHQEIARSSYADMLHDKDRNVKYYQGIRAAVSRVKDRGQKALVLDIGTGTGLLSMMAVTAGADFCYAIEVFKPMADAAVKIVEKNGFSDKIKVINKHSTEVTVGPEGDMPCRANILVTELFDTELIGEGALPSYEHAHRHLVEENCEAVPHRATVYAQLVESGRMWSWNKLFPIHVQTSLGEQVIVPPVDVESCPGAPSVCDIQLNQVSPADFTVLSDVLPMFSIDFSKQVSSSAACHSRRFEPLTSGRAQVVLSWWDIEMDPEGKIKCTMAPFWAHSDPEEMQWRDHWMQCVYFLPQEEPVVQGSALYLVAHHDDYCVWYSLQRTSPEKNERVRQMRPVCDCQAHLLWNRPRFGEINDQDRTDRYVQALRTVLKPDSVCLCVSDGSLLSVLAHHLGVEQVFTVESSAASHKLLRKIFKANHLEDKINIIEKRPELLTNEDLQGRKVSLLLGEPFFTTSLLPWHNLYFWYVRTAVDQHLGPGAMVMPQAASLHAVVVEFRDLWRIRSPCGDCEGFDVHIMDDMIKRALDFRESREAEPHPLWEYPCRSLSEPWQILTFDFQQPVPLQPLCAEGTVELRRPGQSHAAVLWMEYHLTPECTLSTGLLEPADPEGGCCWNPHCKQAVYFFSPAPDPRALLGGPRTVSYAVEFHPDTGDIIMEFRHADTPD
Nature of the experiment: Inhibition of recombinant GST-tagged PRMT7 (unknown origin) expressed in Escherichia coli using biotin-labeled SMD1 as substrate incubated for 120 mins in presence of [3H]-SAM cofactor by scintillation proximity assay. In outline:
(§1)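 The inhibitor was serially diluted and added to the enzyme, [3H]-SAM and substrate mixture, and methylated substrate was quantified by scintillation proximity assay. Reactions were held at initial rate, with yield under 10% and substrate near Km. PRMT3, PRMT8 and G9a were His-tagged human proteins, and PRMT7 was GST-tagged, all expressed in E. coli and affinity-purified.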

Experiment [2] addresses T2, Protein arginine N-methyltransferase 1 (Homo sapiens, UniProt Q99873). Kind of experiment: Non-competitive inhibition of recombinant His-tagged PRMT1 (unknown origin) expressed in Escherichia coli BL21 (DE3) using varying levels of biotin-labeled histone H4-20 as substrate. The essentials: (§2)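 His-tagged human PRMT1 was expressed in E. coli BL21(DE3) and Ni-affinity purified. IC50 was measured by SPA at varied SAM or biotinylated H4 peptide (0.3125–4.5 μM), with the other component fixed near its Km (0.5 μM); n = 2.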
Target sequence in this assay (Q99873 whole entry, looked up): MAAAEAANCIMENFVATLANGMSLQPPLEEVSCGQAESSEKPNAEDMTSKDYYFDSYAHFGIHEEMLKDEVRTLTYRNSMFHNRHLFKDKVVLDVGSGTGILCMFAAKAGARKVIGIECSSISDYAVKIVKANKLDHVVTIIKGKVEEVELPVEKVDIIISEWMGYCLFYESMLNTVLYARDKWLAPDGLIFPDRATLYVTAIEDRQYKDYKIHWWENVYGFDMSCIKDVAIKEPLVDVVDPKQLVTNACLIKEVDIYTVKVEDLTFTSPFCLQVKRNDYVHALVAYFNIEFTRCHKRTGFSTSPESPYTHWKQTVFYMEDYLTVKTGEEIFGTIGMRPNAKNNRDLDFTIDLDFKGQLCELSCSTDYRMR

In experiment [3] the target is Protein arginine N-methyltransferase 8 (Homo sapiens, UniProt Q9NR22). Kind of experiment: Inhibition of recombinant His-tagged human PRMT8 expressed in Escherichia coli BL21 (DE3) using biotin-labeled histone H4-20 peptide as substrate incubated for 8 mins in presence of [3H]-SAM cofactor by scintillation proximity assay. The essentials: as §1
Experiment [4] deals with T3, Protein arginine N-methyltransferase 7 (Homo sapiens) (UniProt Q9NVM4).
T3 sequence (whole entry): T1 sequence (Q9NVM4 whole entry)
Nature of the experiment: Inhibition of recombinant GST-tagged PRMT7 (unknown origin) expressed in Escherichia coli assessed as residual activity at 10 uM using biotin-labeled SMD1 as substrate incubated for 120 mins in presence of [3H]-SAM cofactor by scintillation proximity assay relative to control. The essentials:
(§3)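 Single-point profiling used 10 μM inhibitor added to the enzyme, [3H]-SAM and substrate mixture. Methylated substrate was quantified by scintillation proximity assay. Reactions were held at initial rate, with yield under 10% and substrate near Km. Enzyme, [3H]-SAM and substrate final levels are given in the supplement.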

The subject of a further experiment is HEL. Nature of the experiment: Antiproliferative activity against human HEL cells assessed as inhibition of cell growth measured after 72 hrs by CellTiter-Glo assay. Format: functional, cell-based. The essentials:
(§4)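 Cells were cultured with the test agent, serially diluted, for 72 h. The control received the same amount of DMSO. Cell viability was then measured, and IC50 values were taken from sensitivity curves.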

In experiment [5] the target is PRMT5/MEP50 complex (Homo sapiens) (UniProt O14744+Q9BQA1). Kind of experiment: Inhibition of PRMT5/MEP50 (unknown origin) assessed as residual activity at 10 uM using biotin-labeled histone H4-20 peptide as substrate incubated for 8 mins in presence of [3H]-SAM cofactor by scintillation proximity assay relative to control. Format: protein-complex assay. The essentials:
as §3

Experiment [6] deals with T4, Protein arginine N-methyltransferase 6 (Homo sapiens, UniProt Q96LA8). Nature of the experiment: Inhibition of PRMT6 (unknown origin) assessed as residual activity at 10 uM using biotin-labeled SMD1 as substrate incubated for 30 mins in presence of [3H]-SAM cofactor by scintillation proximity assay relative to control. In outline:
as §3
Target sequence in this assay (Q96LA8 whole entry, looked up): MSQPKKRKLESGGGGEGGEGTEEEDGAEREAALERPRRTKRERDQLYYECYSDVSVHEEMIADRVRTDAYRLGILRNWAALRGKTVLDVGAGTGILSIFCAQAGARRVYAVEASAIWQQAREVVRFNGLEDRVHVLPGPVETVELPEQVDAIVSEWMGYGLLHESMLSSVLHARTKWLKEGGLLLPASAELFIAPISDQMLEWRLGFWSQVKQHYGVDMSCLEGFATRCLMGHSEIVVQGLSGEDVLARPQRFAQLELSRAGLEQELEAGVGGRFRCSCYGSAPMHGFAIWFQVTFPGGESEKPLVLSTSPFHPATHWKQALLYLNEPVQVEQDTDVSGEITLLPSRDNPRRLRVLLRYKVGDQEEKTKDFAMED

Another experiment has as its target PRMT5/MEP50 complex (Homo sapiens, UniProt O14744). Nature of the experiment: Inhibition of PRMT5/MEP50 (unknown origin) using biotin-labeled histone H4-20 peptide as substrate incubated for 8 mins in presence of [3H]-SAM cofactor by scintillation proximity assay. Format: protein-complex assay. In outline: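 Part of a methyltransferase selectivity panel. Test compound was serially diluted into a mixture of enzyme, [3H]-SAM cofactor and substrate. Methylated substrate was quantified by scintillation proximity assay. Reactions were held at initial-rate conditions with substrate turnover under 10%, and substrate concentrations were near Km.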

For another experiment, the system named is CMK. Kind of experiment: Antiproliferative activity against human CMK cells assessed as inhibition of cell growth measured after 72 hrs by CellTiter-Glo assay. Format: functional, cell-based. In outline:
as §4

Experiment [7] concerns the target T2, Protein arginine N-methyltransferase 1. Nature of the experiment: Inhibition of PRMT1 in human MEG-01 cells assessed as reduction in RBM15 methylation level measured after 24 hrs by immunoblotting analysis. Format: cell-based. In outline:
(§5)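 MEG01 cells were cultured for 24 h with the inhibitor (100 nM, 200 nM) or with DMSO control. Cell extracts were resolved by SDS-PAGE and immunoblotted with anti-methyl-RBM15 antibody and the pan-asymmetric methylation antibody α-Asym24. Equal loading was checked by Ponceau S staining.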
Target sequence in this assay (Q99873 whole entry, looked up): as the sequence (Q99873 whole entry, looked up) above

The next experiment deals with K562. Nature of the experiment: Antiproliferative activity against human K562 cells assessed as inhibition of cell growth measured after 72 hrs by CellTiter-Glo assay. Format: functional, cell-based. The following applies: K562, 72 h. In outline: as §4
The subject of another experiment is MEG-01. Kind of experiment: Antiproliferative activity against human MEG-01 cells assessed as inhibition of cell growth measured after 72 hrs by CellTiter-Glo assay. As to conditions: MEG-01, 72 h. Format: functional, cell-based. The essentials:
as §4

Experiment [8] concerns the target T4, Protein arginine N-methyltransferase 6. Nature of the experiment: Inhibition of PRMT6 (unknown origin) using biotin-labeled SMD1 as substrate incubated for 30 mins in presence of [3H]-SAM cofactor by scintillation proximity assay.
Target sequence in this assay (Q96LA8 whole entry): as the sequence (Q96LA8 whole entry, looked up) above
Experiment [9] has as its target T2, Protein arginine N-methyltransferase 1. Nature of the experiment: Non-competitive inhibition of recombinant His-tagged PRMT1 (unknown origin) expressed in Escherichia coli BL21 (DE3) using varying levels of [3H]-SAM as cofactor. In outline:
as §2
Target sequence in this assay (Q99873 whole entry, looked up): as the sequence (Q99873 whole entry, looked up) above

Experiment [10] shares this target. Kind of experiment: Inhibition of recombinant human His-tagged PRMT1 expressed in Escherichia coli BL21 (DE3) using biotin-labeled histone H4-20 as substrate incubated for 8 mins in presence of [3H]-SAM cofactor by scintillation proximity assay.
Target sequence in this assay (Q99873 whole entry): as the sequence (Q99873 whole entry, looked up) above
Experiment [11] shares this target. Kind of experiment: Inhibition of PRMT1 in human MEG-01 cells assessed as reduction in RBM15 total asymmetric arginine methylation level at 100 to 200 nM measured after 24 hrs by immunoblotting analysis. As to conditions: dose 100-200 nM. Format: cell-based. The essentials: as §5
Target sequence in this assay (Q99873 whole entry, looked up): as above

SMILES strings stand for the structures. The source made the active and inactive calls. The rule behind the calls is not given here.

Sequence of Protein arginine N-methyltransferase 8 (Q9NR22 whole entry): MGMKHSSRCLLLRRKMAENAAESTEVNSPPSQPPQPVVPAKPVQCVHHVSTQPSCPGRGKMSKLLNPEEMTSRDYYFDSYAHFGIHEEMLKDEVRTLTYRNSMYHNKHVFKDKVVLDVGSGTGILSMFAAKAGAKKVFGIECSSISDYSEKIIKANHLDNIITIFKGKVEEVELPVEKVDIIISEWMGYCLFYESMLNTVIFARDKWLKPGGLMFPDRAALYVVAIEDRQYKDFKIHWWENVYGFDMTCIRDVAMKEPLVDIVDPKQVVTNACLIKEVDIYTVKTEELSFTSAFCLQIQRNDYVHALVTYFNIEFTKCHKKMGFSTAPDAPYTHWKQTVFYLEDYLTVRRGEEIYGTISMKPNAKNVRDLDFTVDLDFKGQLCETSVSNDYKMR
Sequence of PRMT5/MEP50 complex (O14744 whole entry): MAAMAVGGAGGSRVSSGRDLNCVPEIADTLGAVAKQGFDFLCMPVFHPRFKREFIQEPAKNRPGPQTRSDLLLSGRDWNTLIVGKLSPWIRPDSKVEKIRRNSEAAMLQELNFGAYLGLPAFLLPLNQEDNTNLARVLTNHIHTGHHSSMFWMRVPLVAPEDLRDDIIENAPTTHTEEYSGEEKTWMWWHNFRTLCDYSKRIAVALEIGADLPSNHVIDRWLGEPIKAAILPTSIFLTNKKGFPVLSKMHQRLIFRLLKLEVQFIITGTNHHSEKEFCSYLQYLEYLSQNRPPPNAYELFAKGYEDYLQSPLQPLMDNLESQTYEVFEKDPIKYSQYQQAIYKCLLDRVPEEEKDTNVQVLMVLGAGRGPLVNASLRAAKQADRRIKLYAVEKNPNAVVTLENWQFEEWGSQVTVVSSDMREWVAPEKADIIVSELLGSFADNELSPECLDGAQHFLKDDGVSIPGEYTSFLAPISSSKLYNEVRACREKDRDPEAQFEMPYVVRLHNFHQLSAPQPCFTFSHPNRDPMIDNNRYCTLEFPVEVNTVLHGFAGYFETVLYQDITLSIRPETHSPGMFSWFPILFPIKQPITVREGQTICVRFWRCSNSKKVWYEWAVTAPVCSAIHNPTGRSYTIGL
Sequence of PRMT5/MEP50 complex (Q9BQA1 whole entry, further chain): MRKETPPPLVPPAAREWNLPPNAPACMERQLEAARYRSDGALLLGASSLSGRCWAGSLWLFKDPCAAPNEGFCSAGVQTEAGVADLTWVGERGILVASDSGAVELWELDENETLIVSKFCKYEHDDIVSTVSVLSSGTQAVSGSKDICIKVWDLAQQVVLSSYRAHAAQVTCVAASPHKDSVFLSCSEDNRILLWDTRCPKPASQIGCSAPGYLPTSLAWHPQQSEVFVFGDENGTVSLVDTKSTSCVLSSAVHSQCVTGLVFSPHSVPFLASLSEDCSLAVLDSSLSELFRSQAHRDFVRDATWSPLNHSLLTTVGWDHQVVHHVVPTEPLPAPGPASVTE

For the molecule `N=C(N)c1ccc(Nc2ccc(-c3cc4ccc(C(=N)N)cc4[nH]3)cc2)cc1`, the IC50 in experiment [1] worked out at 23600 nM; in experiment [3], 8200 nM; in the experiment on HEL it was 2270 nM; at PRMT5/MEP50 complex it was 6800 nM; in the experiment on CMK, 1310 nM; with K562, 1080 nM. In addition, the IC50 was 1030 nM with MEG-01, 2800 nM in experiment [8] and 2600 nM in [10]. Besides, the inhibition result in [2], in experiment [9] and in experiment [11] was “Active” in each case. Further, the Activity came to 32.1% in [4], 35.1% in experiment [5] and 22.9% in [6]. The inhibition entry in experiment [7] was “Dose-dependent effect”.
